The target of assay [1] is T1, Androgen receptor (Homo sapiens) (UniProt P10275).
T1 sequence (whole entry): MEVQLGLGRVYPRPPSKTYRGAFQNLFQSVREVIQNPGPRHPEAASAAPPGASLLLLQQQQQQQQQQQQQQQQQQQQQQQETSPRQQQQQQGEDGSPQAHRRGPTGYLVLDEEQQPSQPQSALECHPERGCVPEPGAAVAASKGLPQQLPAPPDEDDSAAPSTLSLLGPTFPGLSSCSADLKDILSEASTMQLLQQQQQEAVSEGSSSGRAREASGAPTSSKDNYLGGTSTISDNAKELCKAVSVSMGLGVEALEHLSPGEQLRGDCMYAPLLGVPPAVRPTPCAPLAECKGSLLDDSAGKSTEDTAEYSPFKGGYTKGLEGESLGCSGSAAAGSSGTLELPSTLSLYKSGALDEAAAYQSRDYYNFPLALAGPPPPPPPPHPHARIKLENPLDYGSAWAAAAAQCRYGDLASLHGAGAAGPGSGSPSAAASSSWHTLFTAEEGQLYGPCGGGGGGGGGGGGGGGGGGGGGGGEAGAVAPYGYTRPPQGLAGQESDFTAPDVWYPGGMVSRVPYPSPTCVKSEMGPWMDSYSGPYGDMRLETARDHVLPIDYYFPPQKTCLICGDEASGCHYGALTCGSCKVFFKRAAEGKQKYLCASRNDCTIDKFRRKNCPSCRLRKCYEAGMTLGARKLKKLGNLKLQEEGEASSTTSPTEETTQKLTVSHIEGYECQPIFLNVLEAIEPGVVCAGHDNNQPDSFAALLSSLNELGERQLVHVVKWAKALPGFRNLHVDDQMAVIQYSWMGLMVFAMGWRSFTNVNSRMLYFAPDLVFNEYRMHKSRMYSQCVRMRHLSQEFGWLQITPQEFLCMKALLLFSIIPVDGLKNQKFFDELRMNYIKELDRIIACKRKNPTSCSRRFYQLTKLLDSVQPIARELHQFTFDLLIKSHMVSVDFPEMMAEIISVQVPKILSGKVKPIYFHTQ
Nature of the assay: Agonist activity at wild type human androgen receptor expressed in COS-1 cells co-transfected with pSG5 assessed as effect on testosterone induced luciferase activity at 10 uM after 18 hrs relative untreated control. In kind it is functional, cell-based.

For assay [2], the target named is Luciferin 4-monooxygenase (Photinus pyralis) (UniProt P08659). The assay is described as follows: Inhibition of Photinus pyralis recombinant luciferase at 10 uM incubated for 20 mins. The procedure, abridged:
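Purified firefly luciferase diluted to 0.1 μg/mL in 1x Reporter Lysis Buffer, with compound added from ethanol stocks (10⁻³–10⁻⁷ mol/L dilutions) in triplicate. Incubated 20 min at rt, then luciferase substrate added and luminescence read. Blank (lysis buffer) and ethanol-vehicle controls were included.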

Active and inactive are the calls of the source. The rule behind the calls is not given here.

Sequence of Luciferin 4-monooxygenase (Photinus pyralis) (P08659 whole entry): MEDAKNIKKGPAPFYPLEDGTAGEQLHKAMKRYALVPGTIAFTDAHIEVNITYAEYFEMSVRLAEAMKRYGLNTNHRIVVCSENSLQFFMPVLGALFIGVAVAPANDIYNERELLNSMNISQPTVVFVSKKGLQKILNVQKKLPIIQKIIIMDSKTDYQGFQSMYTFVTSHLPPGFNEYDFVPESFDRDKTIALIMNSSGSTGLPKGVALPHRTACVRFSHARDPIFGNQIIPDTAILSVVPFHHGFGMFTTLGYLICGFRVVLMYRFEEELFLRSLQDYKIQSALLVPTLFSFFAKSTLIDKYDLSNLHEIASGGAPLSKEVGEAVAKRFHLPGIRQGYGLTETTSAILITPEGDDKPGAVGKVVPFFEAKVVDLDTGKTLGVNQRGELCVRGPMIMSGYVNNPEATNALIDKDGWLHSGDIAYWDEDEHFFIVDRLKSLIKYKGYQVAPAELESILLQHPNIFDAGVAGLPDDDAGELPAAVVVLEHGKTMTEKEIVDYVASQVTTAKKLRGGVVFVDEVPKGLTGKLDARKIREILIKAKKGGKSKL

As for `COc1ccc(C2=NOC3CCCCC23)cc1` (centres undefined), the outcome in assay [1] was inactive. In addition, in assay [2], the inhibition result was “inactive”.
Regarding `COc1cccc(C2=NOC3CCCCC23)c1` (centres undefined), the outcome in assay [1] was inactive. In assay [2], the inhibition entry is “inactive”.
For `Clc1ccc(C2=NOC3CCCCC23)cc1` (centres undefined), the result in assay [1] was inactive. For the same molecule, in assay [2], the inhibition entry is “inactive”.
Take `Clc1ccccc1C1=NOC2CCCCC12` (centres undefined): the result in assay [1] was inactive. In assay [2], the inhibition result is “inactive”.
As for `Fc1ccc(C2=NOC3CCCCC23)c(C(F)(F)F)c1` (centres undefined), the outcome in assay [1] was inactive. Besides, in assay [2], the inhibition entry was “inactive”.
For the molecule `Fc1ccc(C2=NOC3CCCCC23)cc1` (centres undefined), in assay [1], the result was inactive. In addition, the inhibition result in assay [2] was “inactive”.
Consider `Fc1ccccc1C1=NOC2CCCCC12` (centres undefined), for which, in assay [1], the outcome was inactive. In addition, the inhibition result in assay [2] was “inactive”.
For `N#Cc1ccc(C2=NOC3CCCCC23)c(C(F)(F)F)c1` (centres undefined), the result in assay [1] was inactive. Moreover, in assay [2], the inhibition entry was “inactive”.
For `N#Cc1ccc(C2=NOC3CCCCC23)cc1` (centres undefined), in assay [1], the outcome was inactive. Also, the inhibition entry in assay [2] was “inactive”.
For the molecule `N#Cc1ccc(C2=NOC3CCCCCC23)c(C(F)(F)F)c1` (centres undefined), in assay [1], the result was inactive. Moreover, the inhibition entry in assay [2] is “inactive”.
`N#Cc1ccc(C2=NOC3CCCCCCC23)c(C(F)(F)F)c1` (centres undefined): the outcome in assay [1] was inactive. In assay [2], the inhibition entry was “inactive”.
As for `N#Cc1cccc(C2=NOC3CCCCC23)c1C(F)(F)F` (centres undefined), the outcome in assay [1] was inactive. Further, in assay [2], the inhibition entry is “inactive”.
`O=[N+]([O-])c1ccc(C2=NOC3CCCCCCC23)c(C(F)(F)F)c1` (centres undefined): the outcome in assay [1] was inactive. Moreover, the inhibition entry in assay [2] was “inactive”.
Turning to `c1ccc(C2=NOC3CCCCC23)cc1` (centres undefined), the result in assay [1] was inactive. Further, the inhibition result in assay [2] was “inactive”.
Regarding `c1ccc2c(C3=NOC4CCCCC34)cccc2c1` (centres undefined), the result in assay [1] was inactive. Besides, the inhibition result in assay [2] was “inactive”.
Consider `COc1ccc(C2=NOC3CCCCC23)cc1` (cis isomer), for which the outcome in assay [1] was inactive. The inhibition entry in assay [2] is “inactive”.
As to `Clc1ccc(C2=NOC3CCCCC23)cc1` (cis isomer), the result in assay [1] was inactive. Further, the inhibition result in assay [2] was “inactive”.
With `Clc1ccccc1C1=NOC2CCCCC12` (cis isomer), the outcome in assay [1] was inactive. The inhibition entry in assay [2] was “inactive”.
Take `Fc1ccc(C2=NOC3CCCCC23)c(C(F)(F)F)c1` (cis isomer): the result in assay [1] was inactive. Also, in assay [2], the inhibition result was “inactive”.
With `Fc1ccc(C2=NOC3CCCCC23)cc1` (cis isomer), the outcome in assay [1] was inactive. Besides, the inhibition result in assay [2] was “inactive”.
Consider `N#Cc1ccc(C2=NOC3CCCCC23)c(C(F)(F)F)c1` (cis isomer), for which, in assay [1], the result was inactive. Further, the inhibition entry in assay [2] was “inactive”.
Take `N#Cc1ccc(C2=NOC3CCCCCC23)c(C(F)(F)F)c1` (cis isomer): in assay [1], the outcome was inactive. In addition, the inhibition result in assay [2] was “inactive”.
In the case of `N#Cc1ccc(C2=NOC3CCCCCCC23)c(C(F)(F)F)c1` (cis isomer), in assay [1], the outcome was inactive. Moreover, the inhibition entry in assay [2] was “inactive”.
For the molecule `N#Cc1cccc(C2=NOC3CCCCC23)c1C(F)(F)F` (cis isomer), in assay [1], the outcome was inactive. For the same molecule, the inhibition result in assay [2] is “inactive”.
`O=[N+]([O-])c1ccc(C2=NOC3CCCCCCC23)c(C(F)(F)F)c1` (cis isomer): the result in assay [1] was inactive. Further, the inhibition entry in assay [2] is “inactive”.
As to `c1ccc(C2=NOC3CCCCC23)cc1` (cis isomer), the result in assay [1] was inactive. In addition, in assay [2], the inhibition entry was “inactive”.
Turning to `c1ccc2c(C3=NOC4CCCCC34)cccc2c1` (cis isomer), the outcome in assay [1] was inactive. The inhibition result in assay [2] is “inactive”.

The record behind these values is ChEMBL document CHEMBL2157978, “Design, synthesis, and biological evaluation of nonsteroidal cycloalkane[d]isoxazole-containing androgen receptor modulators” (J Med Chem, 2012).
